The target in test [1] is T1, Prostaglandin G/H synthase 2 (Homo sapiens) (UniProt P35354).
T1 sequence (whole entry): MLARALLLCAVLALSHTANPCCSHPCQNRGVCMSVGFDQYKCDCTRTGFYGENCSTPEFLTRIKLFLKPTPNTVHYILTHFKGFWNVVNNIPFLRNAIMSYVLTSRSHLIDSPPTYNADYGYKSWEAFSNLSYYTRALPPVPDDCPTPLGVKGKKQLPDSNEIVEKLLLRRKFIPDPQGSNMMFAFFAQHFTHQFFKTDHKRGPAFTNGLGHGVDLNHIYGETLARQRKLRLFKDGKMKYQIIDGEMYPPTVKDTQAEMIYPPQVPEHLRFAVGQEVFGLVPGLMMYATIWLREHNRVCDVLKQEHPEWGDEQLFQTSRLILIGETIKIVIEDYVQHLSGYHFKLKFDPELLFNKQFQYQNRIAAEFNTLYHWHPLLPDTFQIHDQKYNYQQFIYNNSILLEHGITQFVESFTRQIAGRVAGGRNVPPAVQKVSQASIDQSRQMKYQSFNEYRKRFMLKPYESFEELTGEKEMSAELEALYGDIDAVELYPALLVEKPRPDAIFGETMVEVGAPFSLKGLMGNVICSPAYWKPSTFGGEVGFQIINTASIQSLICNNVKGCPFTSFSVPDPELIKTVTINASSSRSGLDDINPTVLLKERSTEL
In words: Percentage of inhibition of Prostaglandin G/H synthase 2 activity in human whole blood (HWB) at 1 uM. The class given is tissue-based. A digest of the protocol:
(§1)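 COX-2: human whole blood stimulated with lipopolysaccharide 026:B6, 37 °C, 24 h, with aspirin (20 µg/mL) to block COX-1. PGE2 by enzyme immunoassay after centrifugation. Run in duplicate or repeated.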

Test [2] deals with T1, Prostaglandin G/H synthase 2 (Homo sapiens). In words: Percentage inhibition of Prostaglandin G/H synthase 2 activity in human whole blood (HWB) at 10 uM. The class given is tissue-based. A digest of the protocol: as §1
The target of test [3] is T2, Prostaglandin G/H synthase 1 (Homo sapiens, UniProt P23219). Kind of test: Percentage of inhibition of Prostaglandin G/H synthase 1 activity in human whole blood (HWB) at 10 uM. It is filed as tissue-based. Put shortly:
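COX-1: human blood left to clot spontaneously 5 h at 37 °C, then A23187 (5 μM) 30 min further. Stopped at 0 °C with EGTA/MeOH; supernatant TXB2 by enzyme immunoassay. Run in duplicate or repeated.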

Test [4] addresses T2, Prostaglandin G/H synthase 1. The class given is cell-based, U-937.

Where only a bound is given, the exact number is not on record here.

T2 sequence (P23219 whole entry): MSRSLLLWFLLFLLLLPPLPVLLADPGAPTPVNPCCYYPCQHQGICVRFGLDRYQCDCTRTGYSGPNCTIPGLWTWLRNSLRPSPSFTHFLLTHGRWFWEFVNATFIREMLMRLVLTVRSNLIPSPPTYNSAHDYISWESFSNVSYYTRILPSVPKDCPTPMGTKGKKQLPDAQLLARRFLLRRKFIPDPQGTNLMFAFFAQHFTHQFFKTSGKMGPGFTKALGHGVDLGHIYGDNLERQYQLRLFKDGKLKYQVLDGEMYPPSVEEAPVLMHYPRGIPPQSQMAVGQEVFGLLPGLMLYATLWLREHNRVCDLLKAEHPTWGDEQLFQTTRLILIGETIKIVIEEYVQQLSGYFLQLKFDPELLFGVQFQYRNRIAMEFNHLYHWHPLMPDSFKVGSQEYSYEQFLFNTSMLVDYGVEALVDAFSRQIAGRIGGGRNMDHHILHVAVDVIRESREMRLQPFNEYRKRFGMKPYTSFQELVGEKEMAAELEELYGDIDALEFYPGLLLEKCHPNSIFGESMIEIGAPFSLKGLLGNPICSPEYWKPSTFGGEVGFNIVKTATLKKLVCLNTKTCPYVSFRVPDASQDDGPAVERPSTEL

As for `CS(=O)(=O)c1ccc(-c2nn3c(-c4ccccc4)ccnc3c2-c2ccc(F)cc2)cc1`, the inhibition in test [1] is 0%; in test [2], 90.4%; in test [3] it was 5.7%.

`Cc1cnc2c(-c3ccc(F)cc3)c(-c3ccc(S(C)(=O)=O)cc3)nn2c1CO`: the inhibition in test [1] was 56.5%; in test [2], 100%; in test [3], 42.7%.

Consider `Cc1cnc2c(-c3ccc(F)c(F)c3)c(-c3ccc(S(C)(=O)=O)cc3)nn2c1C`, for which the inhibition stood at 100% in test [1], 100% in test [2] and 36.3% in test [3].

With `CCc1c(C)cnc2c(-c3ccc(F)cc3)c(-c3ccc(S(C)(=O)=O)cc3)nn12`, the inhibition amounted to 62.3% in test [1], 100% in test [2] and 82.8% in test [3].

On to `Cc1cnc2c(-c3ccc(F)cc3F)c(-c3ccc(S(C)(=O)=O)cc3)nn2c1C`, for which the inhibition in test [1] worked out at 61.1%; in test [2], 100%; in test [3] it was 80.8%.

Regarding `CS(=O)(=O)c1ccc(-c2nc3cnccn3c2-c2ccc(F)cc2)cc1`, the values for the inhibition in test [2] and in test [3] were 42.5% and 6%, respectively.

On to `Cc1cnc2c(-c3ccc(F)cc3)c(-c3ccc(S(C)(=O)=O)cc3)nn2c1-c1ccccc1`, for which the figures for the inhibition in test [2] and in test [3] were 12.3% and 0%, respectively.

As for `Cc1cnc2c(-c3ccc(F)cc3)c(-c3ccc(S(C)(=O)=O)cc3)nn2c1`, in test [4], the IC50 was greater than 10 µM. Besides, the inhibition in test [3] was found to be 8.2%.

As for `Cc1cc(C(=O)O)nc2c(-c3ccc(F)cc3)c(-c3ccc(S(C)(=O)=O)cc3)nn12`, the inhibition in test [2] is 24.6%; in test [3] it was 33.5%.

In the case of `Cc1nc(C)n2nc(-c3ccc(S(C)(=O)=O)cc3)c(-c3ccc(F)cc3)c2n1`, the inhibition turned out to be 18.1% in test [1], 90.3% in test [2] and 4.75% in test [3].

Take `CS(=O)(=O)c1ccc(-c2nc3cccnn3c2-c2ccc(F)cc2)cc1`: the inhibition in test [2] worked out at 61.2%; in test [3] it was 47%.

As for `CCCc1c(C)nnc2c(-c3ccc(F)cc3)c(-c3ccc(S(C)(=O)=O)cc3)nn12`, the figures for the inhibition in test [1], in test [2] and in test [3] were 17.9%, 95% and 18.7%, respectively.

Consider `CS(=O)(=O)c1ccc(-c2nn3c4c(cnc3c2-c2ccc(F)cc2)CCCC4)cc1`, for which the inhibition in test [1] turned out to be 57.7%; in test [2], 100%; in test [3], 40.4%.

On to `CCCCc1nc(C)nc2c(-c3ccc(F)cc3)c(-c3ccc(S(C)(=O)=O)cc3)nn12`, for which the inhibition in test [2] was determined as 54.6%; in test [3], 7.7%.

As to `Cc1nc2c(-c3ccc(F)cc3)c(-c3ccc(S(C)(=O)=O)cc3)nn2c(Cl)c1C`, the values for the inhibition in test [2] and in test [3] were 45.8% and 1.2%, respectively.

On to `CCCc1c(C(=O)O)cnc2c(-c3ccc(F)cc3)c(-c3ccc(S(C)(=O)=O)cc3)nn12`, for which the values for the inhibition in test [1], in test [2] and in test [3] were 31.9%, 0% and 7.4%, respectively.

Regarding `Cc1c(C(=O)O)cnc2c(-c3ccc(F)cc3)c(-c3ccc(S(C)(=O)=O)cc3)nn12`, the inhibition in test [2] is 56.3%; in test [3], 8.3%.

As to `CCOC(=O)c1cc(C)n2nc(-c3ccc(S(C)(=O)=O)cc3)c(-c3ccc(F)cc3)c2n1`, the values for the inhibition in test [2] and in test [3] were 41% and 8%, respectively.

Consider `Cc1cc(C(F)(F)F)nc2c(-c3ccc(F)cc3)c(-c3ccc(S(C)(=O)=O)cc3)nn12`, for which the values for the inhibition in test [2] and in test [3] were 57.2% and 2.5%, respectively.

On to `Cc1nc2c(-c3ccc(F)cc3)c(-c3ccc(S(C)(=O)=O)cc3)nn2c(C)c1C`, for which the IC50 in test [4] was greater than 10 µM. The inhibition in test [3] is 61.3%.

In turn, `Cc1cc(C)n2nc(-c3ccc(S(C)(=O)=O)cc3)c(-c3ccc(F)cc3)c2n1` showed a concentration for half-maximal inhibition (IC50) in test [4] greater than 10 µM. Moreover, the inhibition in test [3] amounted to 8.3%.

Turning to `CS(=O)(=O)c1ccc(-c2nn3c(C(F)(F)F)ccnc3c2-c2ccc(F)cc2)cc1`, the inhibition amounted to 3.5% in test [1], 90.6% in test [2] and 0% in test [3].

`Cc1cc(O)n2nc(-c3ccc(S(C)(=O)=O)cc3)c(-c3ccc(F)cc3)c2n1`: the inhibition in test [2] is 21.9%; in test [3], 8.1%.

Take `CS(=O)(=O)c1ccc(-c2nn3c4c(cnc3c2-c2ccc(F)cc2)CCC4)cc1`: the inhibition in test [1] amounted to 48.3%; in test [2], 90.4%; in test [3] it was 0%.

On to `Cc1cnc2c(-c3ccc(F)c(F)c3)c(-c3ccc(S(N)(=O)=O)cc3)nn2c1C`, for which the figures for the inhibition in test [1], in test [2] and in test [3] were 97.2%, 100% and 68.2%, respectively.

With `Cc1ccn2c(-c3ccc(F)cc3)c(-c3ccc(S(C)(=O)=O)cc3)nc2c1C`, the inhibition turned out to be 59.3% in test [1], 66.7% in test [2] and 0% in test [3].

Consider `CCc1nnc2c(-c3ccc(F)cc3)c(-c3ccc(S(C)(=O)=O)cc3)nn2c1CC`, for which the inhibition in test [1] stood at 50.9%; in test [2], 100%; in test [3], 88.7%.

For `CCCc1ccnc2c(-c3ccc(F)cc3)c(-c3ccc(S(C)(=O)=O)cc3)nn12`, the inhibition in test [1] amounted to 32.2%; in test [2], 56.1%; in test [3], 37.3%.

On to `CCc1nnc2c(-c3ccc(F)cc3)c(-c3ccc(S(C)(=O)=O)cc3)nn2c1C`, for which the inhibition was found to be 74.9% in test [1], 100% in test [2] and 61.9% in test [3].

Regarding `CCCCc1nccn2c(-c3ccc(F)cc3)c(-c3ccc(S(C)(=O)=O)cc3)nc12`, the inhibition in test [2] is 0%; in test [3] it was 9.8%.

In the case of `CC(=O)c1cnc2c(-c3ccc(F)cc3)c(-c3ccc(S(C)(=O)=O)cc3)nn2c1C`, the figures for the inhibition in test [1], in test [2] and in test [3] were 60.8%, 100% and 71.1%, respectively.

In the case of `Cc1ccn2c(-c3ccc(F)cc3)c(-c3ccc(S(C)(=O)=O)cc3)nc2n1`, the inhibition in test [2] is 50.7%; in test [3], 13.5%.

`Cc1nnc2c(-c3ccc(F)cc3)c(-c3ccc(S(C)(=O)=O)cc3)nn2c1C`: the inhibition in test [1] stood at 40.5%; in test [2], 100%; in test [3], 1.2%.

For the compound `Cc1cc2c(nc(-c3ccc(S(C)(=O)=O)cc3)n2-c2ccc(F)cc2)c(C)n1`, the inhibition came out at 4.3% in test [2] and 0% in test [3].

On to `CCCc1cnnc2c(-c3ccc(F)cc3)c(-c3ccc(S(C)(=O)=O)cc3)nn12`, for which the values for the inhibition in test [1], in test [2] and in test [3] were 43.9%, 100% and 29.3%, respectively.

For the compound `CS(=O)(=O)c1ccc(-c2nc3cnccc3n2-c2ccc(F)cc2)cc1`, the inhibition was determined as 21.3% in test [2] and 34.3% in test [3].

As to `Cc1cc(Cl)n2nc(-c3ccc(S(C)(=O)=O)cc3)c(-c3ccc(F)cc3)c2n1`, the results for the inhibition in test [2] and in test [3] were 14.3% and 32.5%, respectively.

Turning to `COc1cc(C)nc2c(-c3ccc(F)cc3)c(-c3ccc(S(C)(=O)=O)cc3)nn12`, the inhibition in test [2] and in test [3] was 0% throughout.

Regarding `Cc1cnn2c(-c3ccc(F)cc3)c(-c3ccc(S(C)(=O)=O)cc3)nc2c1C`, the results for the inhibition in test [1], in test [2] and in test [3] were 37.3%, 100% and 0%, respectively.

For the compound `Cc1c(CF)cnc2c(-c3ccc(F)cc3)c(-c3ccc(S(C)(=O)=O)cc3)nn12`, the inhibition in test [1] amounted to 4.4%; in test [2] it was 84.6%; in test [3], 7.3%.

Consider `Cc1ccc(-c2c(-c3ccc(S(C)(=O)=O)cc3)nn3c(C)c(C)cnc23)cc1`, for which the figures for the inhibition in test [1], in test [2] and in test [3] were 87.6%, 100% and 54.2%, respectively.

For the compound `CS(=O)(=O)c1ccc(-c2nn3c4c(cnc3c2-c2ccc(F)cc2)CSC4)cc1`, the values for the inhibition in test [1], in test [2] and in test [3] were 25%, 93.6% and 0%, respectively.

`CCCCc1cc(C)nc2c(-c3ccc(F)cc3)c(-c3ccc(S(C)(=O)=O)cc3)nn12`: the figures for the inhibition in test [1], in test [2] and in test [3] were 11%, 58.3% and 0%, respectively.

Take `Cc1cn2c(-c3ccc(F)cc3)c(-c3ccc(S(C)(=O)=O)cc3)nc2c(C)n1`: the inhibition was 0% in test [1], 82.4% in test [2] and 0% in test [3].

Turning to `Cc1cnc2c(-c3ccc(F)cc3)c(-c3ccc(S(N)(=O)=O)cc3)nn2c1C`, the inhibition in test [1] amounted to 22.5%; in test [2], 99.1%; in test [3], 22%.

Turning to `CCCCc1cnnc2c(-c3ccc(F)cc3)c(-c3ccc(S(C)(=O)=O)cc3)nn12`, the inhibition in test [1] is 0.9%; in test [2], 89.7%; in test [3], 69.8%.

For `CS(=O)(=O)c1ccc(-c2nn3c4c(cnc3c2-c2ccc(F)cc2)SCC4)cc1`, the inhibition in test [1] turned out to be 14.8%; in test [2] it was 90.7%; in test [3], 7%.

These data come from ChEMBL document CHEMBL1134336, “Synthesis and SAR of a new series of COX-2-selective inhibitors: pyrazolo[1,5-a]pyrimidines” (J Med Chem, 2001).
